The IC50 is the concentration that inhibits the measured activity by half. A higher IC50 goes with weaker potency in that assay. In general, ED50 refers to the dose at which the effect has come halfway, by size or by number of responders. Read a low ED50 as an effect at a small dose.

The structures appear in SMILES notation.

Experimental findings from ChEMBL document CHEMBL1123318, “(S)-3-[(benzyloxy)methyl]morpholine hydrochloride: a nonstimulant appetite suppressant without conventional neurotransmitter releasing properties” (J Med Chem, 1986) are described below.

For assay [1], the system named is Canis familiaris. Put plainly: Compound was evaluated for mean increase in food intake in dogs at 1 hour after oral administration at a dose 10 mg/kg. The format is functional, Canis lupus familiaris. A digest of the protocol: (§1)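 Mature beagle dogs were trained to a daily 4-h feeding period with free access to meat. Groups of three received oral drug in soft gelatin capsules 1 h before feeding, and controls received empty capsules. All dogs got placebo on days 1–2, then drug or placebo on days 3–5. Leftover food was weighed at 1 and 2 h. Per-dog % change was taken against the days 1–2 mean, then averaged over days 3–5 and per group.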

Assay [2] concerns Canis familiaris. As to the kind of experiment: Compound was evaluated for mean reduction in food intake in dogs at a dose 15 mg/kg at 2 hour after dosing for the first 3 days. The format is functional, Canis lupus familiaris. A digest of the protocol: (§2)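 Chronic regime: three beagle dogs on a daily 4-h meat feeding period were given a daily oral dose for 3 weeks. Food intake was measured 2 h after dosing. The mean % reduction versus control intake was compared between the first 3 and the last 3 days of the test.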

The subject of assay [3] is Canis familiaris. As to the kind of experiment: Compound was evaluated for mean reduction in food intake in dogs at a dose 15 mg/kg at 2 hour after dosing for the last 3 days. It is filed as functional, Canis lupus familiaris. An outline of the steps:
as §2

For assay [4], the species on record is Rattus norvegicus. As to the kind of experiment: Compound was found to have no effect on the release or uptake of noradrenaline at in rat brain synaptosomes; Inactive. The format is functional.
Assay [5] is filed under the species Rattus norvegicus. Put plainly: Compound was found to have no effect on the release or uptake of serotonin at in rat brain synaptosomes; Inactive. It is filed as functional.
Assay [6] concerns Canis familiaris. As to the kind of experiment: Compound was evaluated for mean reduction in food in take in dogs at 2 hour after dosing. The format is functional, Canis lupus familiaris. An outline of the steps:
as §1

Assay [7] relates to Canis familiaris. As to the kind of experiment: Compound was evaluated for mean reduction in food intake in dogs at 1 hour after dosing. The format is functional, Canis lupus familiaris. A digest of the protocol: as §1
The species named for assay [8] is Canis familiaris. As to the kind of experiment: Compound was evaluated for oral ED50 for appetite suppression in dogs. The format is functional. As to conditions: Canis lupus familiaris. An outline of the steps:
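ED50 for the 1-h food intake effect: five pairs of trained beagle dogs were randomly allocated to oral 5, 10, 15 or 20 mg/kg or to an undosed placebo pair. Treatments ran on successive days in a Latin Square design, and food was weighed 1 h into the feeding period.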

The species entered for assay [9] is Rattus norvegicus. As to the kind of experiment: Compound was found to have no effect on the release or uptake of dopamine at in rat brain synaptosomes; Inactive. It is filed as functional.
Assay [10] deals with Canis familiaris. As to the kind of experiment: Compound was evaluated for mean increase in food intake in dogs after oral administration at a dose 3 mg/kg. The format is functional, Canis lupus familiaris.
Assay [11] concerns Canis familiaris. Put plainly: Compound was evaluated for mean reduction in food intake in three dogs at a dose 3 mg/kg orally for 3 weeks at 2 hour after dosing for the first 3 days. As to conditions: route oral. It is filed as functional, Canis lupus familiaris. A digest of the protocol:
as §2

`Cl.c1ccc(COC[C@@H]2COCCN2)cc1`: the Increase with Canis familiaris [1] is recorded as 13%.

On to `Cl.c1ccc(COC[C@H]2COCCN2)cc1`, for which the Reduction was found to be 53% with Canis familiaris [2], 56% with Canis familiaris [3], 47% with Canis familiaris [6] and 51% with Canis familiaris [7]. The 50% inhibitory concentration (IC50) in the assay filed under Rattus norvegicus [4], in the assay filed under Rattus norvegicus [5] and in the assay listed under Rattus norvegicus [9] was above 10 µM in each case. In the assay filed under Canis familiaris [8], this compound had an ED50 of 12 mg/kg.

`CCN(CC)C(C)C(=O)c1ccccc1.Cl` (configuration not stated) [DIETHYLPROPION HYDROCHLORIDE]: the Increase in the assay on Canis familiaris [10] came out at 5%. The compound further came in with a Reduction in the assay with Canis familiaris [11] of 86%. Moreover, the 50% effective dose (ED50) in the assay filed under Canis familiaris [8] is 2 mg/kg.
